Assay results reported in ChEMBL document CHEMBL1126240, “Structure-activity relationship studies of central nervous system agents. 5. Effect of the hydrocarbon chain on the affinity of 4-substituted 1-(3-chlorophenyl)piperazines for 5-HT1A receptor site” (J Med Chem, 1992).

Columns and labels:
[1] = Compound was evaluated for the percentage ionization at the pH 7.4 at 37 degree Centigrade; type: ADME
Outline: (§1)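 Fraction ionized calculated from eq 1 using pKa2 measured by potentiometric titration at 37 °C, for pH 7.4 and 37 °C.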

[2] = target: T1, 5-hydroxytryptamine receptor 1A (Rattus norvegicus) (UniProt P19327); assay: Compound was evaluated for its ability to displace the protonated form of [3H]8-hydroxy-2-(di-n-propylamino)tetralin binding from labeled 5-HT 1A receptor site.
T1 sequence (whole entry): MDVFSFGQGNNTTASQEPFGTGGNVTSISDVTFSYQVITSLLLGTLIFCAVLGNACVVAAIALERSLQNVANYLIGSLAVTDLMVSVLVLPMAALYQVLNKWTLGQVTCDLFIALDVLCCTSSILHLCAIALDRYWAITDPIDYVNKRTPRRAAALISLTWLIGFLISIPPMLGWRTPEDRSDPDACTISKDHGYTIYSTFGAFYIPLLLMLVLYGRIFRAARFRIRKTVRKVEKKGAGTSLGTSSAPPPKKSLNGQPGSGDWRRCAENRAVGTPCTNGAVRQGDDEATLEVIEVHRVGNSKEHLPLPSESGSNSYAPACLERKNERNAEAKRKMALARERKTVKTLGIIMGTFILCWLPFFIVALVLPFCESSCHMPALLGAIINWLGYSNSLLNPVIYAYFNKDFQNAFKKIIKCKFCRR
Outline: (§2)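 Radioligand displacement in rat hippocampal tissue using [³H]-8-OH-DPAT as ligand, following a previously published protocol; affinity given as Ki for the protonated (AH+) species.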

[3] = Compound was evaluated for the Ionization constants at 37 degree Centigrade pKa2; type: physicochemical; settings: read-out: pKa2
Outline: (§3)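 Potentiometric titration at 37 °C; pKa values fitted to the titration data by nonlinear regression.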

[4] = % ionization at the pH 7.4 at 37 degree Centigrade; type: ADME; outline: as §1
[5] = target: T1, 5-hydroxytryptamine receptor 1A (Rattus norvegicus); assay: Ability to displace the protonated form of [3H]8-hydroxy-2-(di-n-propylamino)tetralin binding from labeled 5-hydroxytryptamine 1A receptor site in rat brain hippocampus; type: tissue-based; outline: as §2
[6] = target: T2, 5-hydroxytryptamine receptor 1A (Rattus norvegicus, UniProt P19327); assay: In vitro ability to displace [3H]8-hydroxy-2-(di-n-propylamino) tetralin binding from 5-hydroxytryptamine 1A receptor site in rat brain hippocampus; type: tissue-based
T2 sequence (P19327 whole entry): T1 sequence (whole entry)

[7] = target: T1, 5-hydroxytryptamine receptor 1A (Rattus norvegicus); settings: Hippocampus
[8] = Compound was evaluated for the Ionization constants at 37 degree Celsius pKa1; type: physicochemical; settings: read-out: pKa1; outline: as §3

Structure (SMILES): CCCN(CCC)C1CCc2cccc(O)c2C1 (stereo unspecified) [8-OH-DPAT]
- Ionization [1]: 80.6%
- KiAH [2]: 1.16 nM
- pKa [3]: 8.02

Structure (SMILES): Clc1cccc(N2CCNCC2)c1 [CHLOROPHENYLPIPERAZINE]
- Ionization [4]: 91.3%
- KiAH [5]: 131 nM
- Ki [6]: 143 nM
- pKa [3]: 8.42

Structure (SMILES): OCCN1CCN(c2cccc(Cl)c2)CC1
- Ionization [4]: 24.9%
- KiAH [5]: 50.3 nM
- Ki [6]: 202 nM
- pKa [3]: 6.92

Structure (SMILES): O=C1c2ccccc2S(=O)(=O)N1CCCCN1CCN(c2ncccn2)CC1 [IPSAPIRONE]
- KiAH [7]: 0.024 nM
- Ionization [4]: 0.7%
- Ki [6]: 3.4 nM
- pKa [3]: 5.25

Structure (SMILES): Clc1cccc(N2CCOCC2)c1
- pKa [8]: 2.33
- Ki [6]: > 100000 nM

Structure (SMILES): C=CCN1CCN(c2cccc(Cl)c2)CC1
- Ionization [4]: 32.4%
- pKa [8]: 2.94
- KiAH [5]: 81.2 nM
- Ki [6]: 251 nM
- pKa [3]: 7.08

Structure (SMILES): Clc1cccc(N2CCN(Cc3ccccc3)CC2)c1
- Ionization [4]: 0.1%
- KiAH [5]: 0.166 nM
- Ki [6]: 166 nM
- pKa [3]: 4.39

Structure (SMILES): CCCN1CCN(c2cccc(Cl)c2)CC1
- Ionization [4]: 31.9%
- pKa [8]: 2.39
- KiAH [5]: 38.9 nM
- Ki [6]: 122 nM
- pKa [3]: 7.07

Structure (SMILES): O=C(Cc1ccccc1)N1CCN(c2cccc(Cl)c2)CC1
- Ki [6]: 14800 nM

Structure (SMILES): CCCC(=O)N1CCN(c2cccc(Cl)c2)CC1
- Ki [6]: 49000 nM

Structure (SMILES): CN1CCN(c2cccc(Cl)c2)CC1
- Ionization [4]: 88.1%
- pKa [8]: 2.82
- KiAH [5]: 134 nM
- Ki [6]: 152 nM
- pKa [3]: 8.27

Structure (SMILES): O=C(c1ccccc1)N1CCN(c2cccc(Cl)c2)CC1
- Ki [6]: > 100000 nM

Structure (SMILES): Clc1cccc(N2CC[N+]3(CCCC3)CC2)c1
- Ki [6]: 7220 nM

Structure (SMILES): CCC(C)N1CCN(c2cccc(Cl)c2)CC1 (stereo unspecified)
- Ionization [4]: 21.6%
- pKa [8]: 2.32
- KiAH [5]: 27.4 nM
- Ki [6]: 127 nM
- pKa [3]: 6.84

Structure (SMILES): CCCCN1CCN(c2cccc(Cl)c2)CC1
- Ionization [4]: 16.6%
- pKa [8]: 2.43
- KiAH [5]: 3.06 nM
- Ki [6]: 18.4 nM
- pKa [3]: 6.7

Structure (SMILES): CCCCCCN1CCN(c2cccc(Cl)c2)CC1
- Ionization [4]: 1.2%
- pKa [8]: 2.57
- KiAH [5]: 0.032 nM
- Ki [6]: 2.67 nM
- pKa [3]: 5.49

Structure (SMILES): CC(=O)N1CCN(c2cccc(Cl)c2)CC1
- Ki [6]: > 100000 nM

Structure (SMILES): CC1(C)CC(=O)N(CCCCN2CCN(c3ncccn3)CC2)C(=O)C1 [GEPIRONE]
- Ionization [4]: 63.5%
- KiAH [5]: 20.2 nM
- pKa [3]: 7.64

Structure (SMILES): CCN1CCN(c2cccc(Cl)c2)CC1
- Ionization [4]: 75.5%
- pKa [8]: 2.48
- KiAH [5]: 166 nM
- Ki [6]: 220 nM
- pKa [3]: 7.89

Structure (SMILES): CCCCCN1CCN(c2cccc(Cl)c2)CC1
- Ionization [4]: 5.1%
- pKa [8]: 2.46
- KiAH [5]: 0.282 nM
- Ki [6]: 5.54 nM
- pKa [3]: 6.13

Structure (SMILES): CC(C)N1CCN(c2cccc(Cl)c2)CC1
- Ionization [4]: 64%
- pKa [8]: 2.37
- KiAH [5]: 102 nM
- Ki [6]: 159 nM
- pKa [3]: 7.65

Structure (SMILES): CC(C)C(=O)N1CCN(c2cccc(Cl)c2)CC1
- Ki [6]: > 100000 nM

Structure (SMILES): CCC(=O)N1CCN(c2cccc(Cl)c2)CC1
- Ki [6]: 30800 nM
